Measured values as given in PMC12480717 (Scientific Reports, 2025).

Tests used:
Assay in all cases: MIC
Type in all cases: cell-based
Conditions in all cases: broth microdilution, 37 °C, 24 h
S. aureus ATCC 29213 = system: S. aureus ATCC 29213
In short: (§1)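 Strains were kept in TSB with 25% glycerol at −70 °C and grown aerobically on nutrient agar at 37 °C for 24 h. For MIC, test compound was diluted twofold (1–256 µg/mL) and ~10^6 cells/mL were added, followed by 37 °C for 24 h. MIC was read visually as 99% growth inhibition, with gentamycin as control. For MBC, non-turbid wells were plated on Mueller–Hinton agar for 24 h at 37 °C; MBC was the lowest concentration giving no colonies.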

A. baumannii ATCC 19606 = system: A. baumannii ATCC 19606
In short: as §1

P. aeruginosa ATCC 27853 = system: P. aeruginosa ATCC 27853
In short: as §1

MIC (S. aureus ATCC 29213): 1 µg/mL | MIC (A. baumannii ATCC 19606): 4 µg/mL | MIC (P. aeruginosa ATCC 27853): 2 µg/mL
Substance: Gentamycin
